Experimental data reported in ChEMBL document CHEMBL2034950, “Sphingolipid analogues inhibit development of malaria parasites” (ACS Med Chem Lett, 2012).
pIC50: −log10 of the molar value. Active and inactive are the calls of the source. No cut-off for these calls is given here.

How the values were obtained:
Plasmodium falciparum [1] = assay: Antimalarial activity against chloroquine-resistant Plasmodium falciparum W2 infected in O-positive human RBC assessed as [3H]-hypoxanthine incorporation after 48 hrs by scintillation counting; assay type: functional, organism-based
In short: (§1)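 Growth inhibition in vitro by [3H]-hypoxanthine uptake in parasitized RBCs; dose-response runs to derive IC50.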

Plasmodium falciparum [2] = assay: Antimalarial activity against chloroquine-sensitive Plasmodium falciparum D6 infected in O-positive human RBC assessed as [3H]-hypoxanthine incorporation after 48 hrs by scintillation counting; assay type: functional, organism-based; in short: as §1
[3] = Cytotoxicity against human HFF1 cells at 10 uM after 72 hrs by SRB assay; assay type: cell-based; settings: hff-1, 72 h
In short: (§2)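 Human foreskin fibroblasts (HFF-1) were seeded at 20,000 cells per plate, incubated with compound at 10 or 50 μM for 72 h, and read by sulforhodamine B assay.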

[4] = Cytotoxicity against human HFF1 cells at 50 uM after 72 hrs by SRB assay; assay type: cell-based; settings: hff-1, 72 h; in short: as §2
Plasmodium knowlesi = assay: Antimalarial activity against Plasmodium knowlesi infected in rhesus monkey RBC assessed as [3H]-hypoxanthine incorporation after 12 hrs by scintillation counting; assay type: functional, organism-based
In short: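 Dose-response assay of in vitro parasite growth and replication in red blood cells, read as [³H]-hypoxanthine uptake. IC50 values were derived, with the error given as standard deviation.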

Plasmodium falciparum [5] = assay: Antimalarial activity against chloroquine-resistant Plasmodium falciparum W2 infected in O-positive human RBC assessed as aberrant form of ring-stage parasites at 546.94 ng/mL after 28 to 48 hrs by Giemsa staining-based microscopic analysis; assay type: functional, organism-based
Plasmodium falciparum [6] = assay: Antimalarial activity against chloroquine-resistant Plasmodium falciparum W2 infected in O-positive human RBC assessed as aberrant form of trophozoite-stage parasites at 546.94 ng/mL after 28 to 48 hrs by Giemsa staining-based microscopic analysis; assay type: functional, organism-based
Plasmodium falciparum [7] = assay: Antimalarial activity against chloroquine-resistant Plasmodium falciparum W2 infected in O-positive human RBC assessed as parasitemia at 546.94 ng/mL after 48 hrs by Giemsa staining-based microscopic analysis; assay type: functional
Plasmodium falciparum [8] = assay: Antimalarial activity against chloroquine-resistant Plasmodium falciparum W2 infected in O-positive human RBC assessed as ring-stage parasites at 546.94 ng/mL after 48 hrs by Giemsa staining-based microscopic analysis (reference value: 87.9%); assay type: functional
Plasmodium falciparum [9] = assay: Antimalarial activity against chloroquine-resistant Plasmodium falciparum W2 infected in O-positive human RBC assessed as trophozoite-stage parasites at 546.94 ng/mL after 48 hrs by Giemsa staining-based microscopic analysis (reference value: 4.2%); assay type: functional
Plasmodium falciparum [10] = assay: Antimalarial activity against chloroquine-resistant Plasmodium falciparum W2 infected in O-positive human RBC assessed as schizont-stage parasites at 546.94 ng/mL after 48 hrs by Giemsa staining-based microscopic analysis (reference value: 8.05%); assay type: functional
Plasmodium falciparum [11] = assay: Antimalarial activity against chloroquine-resistant Plasmodium falciparum W2 infected in O-positive human RBC assessed as [3H]-hypoxanthine incorporation after 48 hrs by scintillation counting in presence of BSA; assay type: functional, organism-based
Plasmodium falciparum [12] = assay: Antimalarial activity against chloroquine-sensitive Plasmodium falciparum D6 infected in O-positive human RBC assessed as [3H]-hypoxanthine incorporation after 48 hrs by scintillation counting in presence of BSA; assay type: functional, organism-based
[13] = Cmax in mouse RBC at 30 mg/kg, po QD; assay type: ADME, organism-based, Erythrocyte; parameters: dose 30 mg/kg, route oral; settings: red blood cells (RBC)
In short: (§3)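 Mice were dosed orally once daily at 30 mg/kg for five days. Drug levels were followed over time in plasma and in red blood cells on day 1 and on day 5 of dosing.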

[14] = Half life in mouse RBC at 30 mg/kg, po QD; assay type: ADME, organism-based, Erythrocyte; parameters: dose 30 mg/kg, route oral; settings: red blood cells (RBC); in short: as §3
[15] = Apparent volume of distribution during terminal phase in mouse RBC at 30 mg/kg, po QD; assay type: ADME, organism-based, Erythrocyte; parameters: dose 30 mg/kg, route oral; settings: red blood cells (RBC), read-out: Vz/F; in short: as §3
[16] = AUC (0 to infinity) in mouse RBC at 30 mg/kg, po QD; assay type: ADME, organism-based, Erythrocyte; parameters: time infinity, dose 30 mg/kg, route oral; settings: red blood cells (RBC); in short: as §3
[17] = Tmax in mouse plasma at 30 mg/kg, po QD; assay type: ADME, organism-based; parameters: dose 30 mg/kg, route oral; in short: as §3
[18] = Cmax in mouse plasma at 30 mg/kg, po QD; assay type: ADME, organism-based; parameters: dose 30 mg/kg, route oral; in short: as §3
[19] = Half life in mouse plasma at 30 mg/kg, po QD; assay type: ADME, organism-based; parameters: dose 30 mg/kg, route oral; in short: as §3
Plasma = assay: Apparent volume of distribution during terminal phase in mouse plasma at 30 mg/kg, po QD; assay type: ADME, organism-based; parameters: dose 30 mg/kg, route oral; settings: in vivo; in short: as §3
[20] = AUC (0 to infinity) in mouse plasma at 30 mg/kg, po QD; assay type: ADME, organism-based; parameters: time infinity, dose 30 mg/kg, route oral; in short: as §3
[21] = Ratio of drug uptake in mouse RBC to mouse plasma at 30 mg/kg, po QD; assay type: ADME, organism-based; parameters: dose 30 mg/kg, route oral; settings: red blood cells (RBC) / plasma; in short: as §3

Row | SMILES | pIC50 (Plasmodium falciparum [1]) | pIC50 (Plasmodium falciparum [2]) | Activity [3] | Activity [4] | pIC50 (Plasmodium knowlesi) | pIC50 (Plasmodium falciparum [11]) | pIC50 (Plasmodium falciparum [12]) | other results
1 | CCCCCCCC(F)(F)CCCCC[C@H](O)C[C@H](O)[C@H](C)N | 5.25 | 4.90 | Non-toxic | Toxic |  |  |  | 
2 | CCCCCCCCCCCCC[C@H](O)C[C@H](O)[C@H](C)NC | 5.80 | 5.33 | Non-toxic | Toxic | 5.77 | 6.05 | 5.77 | Activity (Plasmodium falciparum [5]): Active; Activity (Plasmodium falciparum [6]): Active; Activity (Plasmodium falciparum [7]): 1.3%; Activity (Plasmodium falciparum [8]): 41.9%; Activity (Plasmodium falciparum [9]): 39.2%; Activity (Plasmodium falciparum [10]): 18.9%
3 | CCCCCCCCCCCCCC(O)C/C(=N\O)C(C)(C)N (racemic) |  |  |  |  |  | 5.00 | 5.13 | 
4 | CCCCCCCC(F)(F)CCCCC[C@H](O)C[C@H](O)[C@H](C)NC | 5.62 | 5.14 | Non-toxic | Toxic |  |  |  | 
5 | CCCCCCCCCCCCC[C@H](O)C[C@H](O)[C@H](C)N(C)C | 5.36 | 5.15 | Non-toxic | Toxic | 5.17 |  |  | 
6 | CCCCCCCCCCCCC[C@H](O)C[C@@H](O)[C@H](C)NC | 5.09 | 4.84 | Non-toxic | Toxic |  |  |  | 
7 | CCCCCCCCCCCCC[C@H](O)C[C@H](O)C1(N)CC1 (racemic) |  |  |  |  |  | 5.00 | 5.26 | 
8 | CCCCCCCCCCCCC[C@H](O)C[C@H](O)[C@H](C)NC(C)=O | 4.88 | 4.95 | Non-toxic | Toxic |  |  |  | Activity (Plasmodium knowlesi): inactive
9 | CCCCCCCCCCCCC[C@H](O)C[C@H](O)C(C)(C)NC (racemic) |  |  |  |  |  | 6.60 | 6.15 | 
10 | CCCCCCCCCCCCC[C@@H](O)C[C@H](O)C(C)(C)N (racemic) |  |  |  |  |  | 5.13 | 5.39 | 
11 | CCCCCCCCCCCCCCCC(=O)N[C@@H](C)[C@@H](O)C[C@@H](O)CCCCCCCCCCCCC |  |  | Non-toxic | Toxic |  |  |  | Activity (Plasmodium falciparum [1]): inactive; Activity (Plasmodium falciparum [2]): inactive; Activity (Plasmodium knowlesi): inactive
12 | CCCCCCCCCCCCC[C@@H](O)C[C@H](O)C1(N)CC1 (racemic) |  |  |  |  |  | 5.14 | 4.95 | 
13 | CCCCCCCCCCCCCC(O)CC(=O)C(C)(C)N (racemic) |  |  |  |  |  | 5.59 | 5.60 | 
14 | O[C@@H](c1cc(C(F)(F)F)nc2c(C(F)(F)F)cccc12)[C@H]1CCCCN1 (relative stereo) [(S,R)-MEFLOQUINE] |  |  |  |  | 7.40 | 9.40 |  | 
15 | CCCCCCCCCCCCC[C@H](O)C[C@@H](O)[C@H](C)N | 5.04 | 4.75 | Non-toxic | Toxic | 4.69 |  |  | 
16 | CCCCCCCCCCCCC[C@H](O)C[C@H](O)[C@@H]1CCCN1 | 5.36 | 5.01 | Non-toxic | Toxic | 5.20 |  |  | 
17 | CCCCCCCCCCCCC[C@@H](O)C[C@H](O)[C@H](C)N | 5.09 | 4.90 | Non-toxic | Toxic | 4.75 |  |  | 
18 | CCCCCCCCCCCCC[C@H](O)C[C@H](O)[C@H](C)N [ENIGMOL] | 5.13 | 4.90 | Non-toxic | Toxic | 4.98 | 5.04 | 5.28 | Cmax [13]: 3300 nM; half-life [14]: 8.9 h; Vd/F [15]: 25 L/kg; AUC(0-inf) [16]: 50.7 µM·h; Tmax [17]: 2 h; Cmax [18]: 1100 nM; half-life [19]: 10.7 h; Vz/F (Plasma): 4.4 L/kg; AUC(0-inf) [20]: 14.4 µM·h; Kp [21]: 3
19 | CCCCCCCCCCCCC[C@H](O)C[C@H](O)C(C)(C)N (racemic) |  |  |  |  |  | 5.33 | 5.28 | 
